One data set deals with T1, human NMU1 (Homo sapiens, UniProt Q9HB89).
T1 sequence (Q9HB89 1-426): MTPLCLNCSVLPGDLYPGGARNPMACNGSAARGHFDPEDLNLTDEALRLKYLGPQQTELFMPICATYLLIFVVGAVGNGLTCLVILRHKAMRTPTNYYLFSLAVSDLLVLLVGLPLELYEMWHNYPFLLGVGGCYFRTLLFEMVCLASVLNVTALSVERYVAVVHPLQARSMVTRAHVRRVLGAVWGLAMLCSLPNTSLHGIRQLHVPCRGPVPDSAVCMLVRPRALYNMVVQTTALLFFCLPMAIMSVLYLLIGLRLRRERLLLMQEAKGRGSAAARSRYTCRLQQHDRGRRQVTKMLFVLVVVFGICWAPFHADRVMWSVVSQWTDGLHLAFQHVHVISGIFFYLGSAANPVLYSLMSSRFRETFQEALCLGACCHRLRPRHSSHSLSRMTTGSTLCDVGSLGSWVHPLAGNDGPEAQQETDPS
The data set is described as follows: cellular calcium signaling assay, HEK293 cells expressing recombinant human NMU1. It is filed as cell-based. The method, boiled down:
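HEK293 cells stably expressing human NMU1, grown to ~90% confluence on poly-D-lysine, loaded 45 min at 37 °C with 2 μM fluo-4-AM in Krebs'-HEPES/0.1% BSA (pH 7.4), then equilibrated 5 min. Ligand added; fluorescence (ex 485/em 520 nm) read every 0.5 s. […] Four-parameter logistic fit gave EC50; Emax as % hNmU; n≥4.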

The next data set concerns the target human NMU2 (Homo sapiens, UniProt Q9GZQ4). The data set is described as follows: cellular calcium signaling assay, HEK293 cells expressing recombinant human NMU2. It is filed as cell-based. The method, boiled down: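 HEK293 cells stably expressing human NMU2 were grown to ~90% confluence on poly-D-lysine, loaded 45 min at 37 °C with 2 μM fluo-4-AM in Krebs'-HEPES-BSA (pH 7.4), then equilibrated 5 min. After ligand addition, fluorescence (ex 485/em 520 nm) was read at 0.5 s intervals. Maximal [Ca2+]i change was fitted by four-parameter logistic for EC50. Emax given as % hNmU Emax; mean ± SEM, n≥4.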

Data set [1] is described as follows: body distribution analysis in chronically treated DIO mice. It is filed as in vivo, mouse. Conditions: 2.2 mg/kg every 2 days for 28 days. The procedure, abridged: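 Male DIO C57BL/6 mice were given test compound chronically at 2.2 mg/kg (1603 nmoles/kg) every 2 days for 28 days, then killed. Organs and tissues were harvested, weighed and homogenised in 4 volumes of DMSO/ACN (1:1) with 0.1% TFA, then spun 10 min at 13000 rpm. Supernatants were analysed by triple-quadrupole LC/MS with a methylated analog as internal standard.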

For data set [2], the system named is lysophosphatidic acid (LPA). The data set is described as follows: LPA levels in plasma of chronically treated DIO mice. It is filed as in vivo, mouse. The settings on record: 1603 nmoles/kg; every 2 or 4 (NM4A) or 7 days (NM4-C16) for 21 days. The procedure, abridged:
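Ad libitum-fed male DIO C57BL/6 mice on a 60% kcal-fat diet (n=8/group) received s.c. vehicle or test compound in a phospholipid-based delivery system, 30 min before dark onset. Dosing was 1603 nmoles/kg every 2 or 4 days (2.2 mg/kg) or every 7 days (2.6 mg/kg) for 21 days. Plasma (100 μL) underwent solid-phase extraction and drying at 30–37 °C, then methanol reconstitution. 18:1, 18:2 and 20:4 LPA were quantified by LC-ESI-MS/MS.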

The next data set can be described thus: water solubility. It is filed as physicochemical.
The conditions of data set [3]: cited from earlier work.
The conditions of data set [4]: s.c. injection ref 39; cited from earlier work.

Ends that are not written are not given here.

Sequence of human NMU2 (Q9GZQ4 whole entry): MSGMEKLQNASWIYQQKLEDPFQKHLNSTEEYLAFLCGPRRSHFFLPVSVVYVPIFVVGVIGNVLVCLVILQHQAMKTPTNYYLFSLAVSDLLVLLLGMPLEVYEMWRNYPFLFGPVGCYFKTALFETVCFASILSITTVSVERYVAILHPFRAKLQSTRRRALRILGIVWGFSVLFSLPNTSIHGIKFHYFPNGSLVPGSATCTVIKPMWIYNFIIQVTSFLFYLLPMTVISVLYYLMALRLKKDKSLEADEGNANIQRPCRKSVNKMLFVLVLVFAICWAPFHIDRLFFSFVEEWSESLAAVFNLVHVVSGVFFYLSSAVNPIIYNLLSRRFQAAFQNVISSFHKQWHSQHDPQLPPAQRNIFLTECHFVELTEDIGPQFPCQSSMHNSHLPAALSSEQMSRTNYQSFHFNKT

As to “Pal-Aib -FL- α^MeF -Arg- Pro-R-N^MeN [NM33]”, at human NMU1, the “NMU1 Emax at 10 μM as % hNmU Emax” value is 20.6±1.9 % hNmU Emax. Besides, the “NMU2 Emax at 10 μM as % hNmU Emax” value at human NMU2 is recorded as 19.2±2.0 % hNmU Emax. As for `CCCCCCCCCCCCCCCCNC(=O)CNCC(=O)NC(C)(C)C(=O)N[C@@H](Cc1ccccc1)C(=O)N[C@@H](CC(C)C)C(=O)N[C@@H](Cc1ccccc1)C(=O)N[C@@H](CCCNC(=N)N)C(=O)N1CCC[C@H]1C(=O)N[C@@H](CCCNC(=N)N)C(=O)N[C@@H](CC(N)=O)C(N)=O` [NM4A, Ida^NHPal-Aib -FL- Phe -Arg- Pro-R-Asn], the “body distribution” value in data set [1] was “highest content of NM4A was detected in the plasma”. Also, the “plasma levels of LPA” value in data set [2] is “does not increase plasma levels of LPA”. The “water solubility” value in “water solubility” was “limited water solubility”. As for “Pal-Aib -FL- Phe -Arg- Pro-R-Asn-Aib [NM6]”, on human NMU1, the “NMU1 Emax at 10 μM as % hNmU Emax” value is reported as 40.6±2.2 % hNmU Emax. Moreover, the “NMU2 Emax at 10 μM as % hNmU Emax” value at human NMU2 stood at 60.7±12.1 % hNmU Emax. In the case of “X(C-Ahx -FL- Phe -Arg- Tic-R-Asn-Ahx-C) [NM13]”, the “NMU1 Emax at 10 μM as % hNmU Emax” value on human NMU1 amounted to 60.4±13.8 % hNmU Emax. Further, at human NMU2, the “NMU2 Emax at 10 μM as % hNmU Emax” value is listed as 39.3±8.8 % hNmU Emax. Consider “Pal-Aib -FL- Phe-N^MeR- Pro-R-N^MeN [NM34]”, for which, at human NMU1, the “NMU1 Emax at 10 μM as % hNmU Emax” value is 19.6±3.2 % hNmU Emax. For the same molecule, the “NMU2 Emax at 10 μM as % hNmU Emax” value on human NMU2 was found to be 18.4±3.2 % hNmU Emax. Regarding semaglutide, the plasma half-life in data set [3] is on record as 160 h. “X(C-Ahx -FL- Phe -Arg- Oic-R-Asn-Ahx-C) [NM12]”: the “NMU1 Emax at 10 μM as % hNmU Emax” value at human NMU1 was 30.00±6.0 % hNmU Emax. In addition, the “NMU2 Emax at 10 μM as % hNmU Emax” value at human NMU2 amounted to 70.0±6.0 % hNmU Emax. On the same counts, the results for “X(C-Ahx -FL- Phe -Arg- Pro-R-Asn-Ahx-C) [NM11]” are 33.7±0.2 % hNmU Emax and 60.6±11.6 % hNmU Emax. Consider “Pal-Aib -FL- α^MeF -Arg- Pro-R-N^MeN [NM36]”, for which, on human NMU1, the “NMU1 Emax at 10 μM as % hNmU Emax” value is given as 15.9±6.6 % hNmU Emax. At human NMU2, the “NMU2 Emax at 10 μM as % hNmU Emax” value was found to be 28.6±7.9 % hNmU Emax. The corresponding values for “Pal-Aib -FL- Phe-N^MeR- Pro-R-N^MeN [NM31]” are 13.8±2.0 % hNmU Emax and 17.9±1.5 % hNmU Emax. Turning to “NmU: endogenous peptide neuromedin U (FRVDEEFQSPFASQSRGYFLFRPRN-NH2; ends and bridges not checked; UniProt P48645 142-166, looked up)”, the “half-life after subcutaneous (s.c.) injection” value in data set [4] is recorded as “less than 5 min”. Turning to “Pal-Aib -FL- N^MeF -Arg- Pro-R-N^MeN [NM35]”, the “NMU1 Emax at 10 μM as % hNmU Emax” value on human NMU1 came to 22.9±3.8 % hNmU Emax. Further, on human NMU2, the “NMU2 Emax at 10 μM as % hNmU Emax” value was found to be 67.0±16.5 % hNmU Emax.

Turning to “Pal-Aib -FL- N^MeF -Arg- Pro-R-N^MeN [NM32]”, the “NMU1 Emax at 10 μM as % hNmU Emax” value on human NMU1 came out at 19.1±1.2 % hNmU Emax. Moreover, on human NMU2, the “NMU2 Emax at 10 μM as % hNmU Emax” value amounted to 15.2±3.8 % hNmU Emax.

Source of the values: article PMC4543588 (European journal of medicinal chemistry, 2015).
